High-throughput results: PubChem, several laboratories
RAM network inh: inhibitors of the yeast RAM network, primary screen, dse1pr::URA3 reporter, 5-FOA selection; inhibition, % at 50 µM; hit rate 1.8% among 190,000; AID 868, 2007; S. cerevisiae dse1pr::URA3 reporter, 5-FOA growth OD615, 2 d; analog-sensitive cbk1-as2 kinase mutant strain;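 active = inhibition above a set limit, 3 SD over mean compound inhibition, cut at about 8.4% in these data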;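 note: 0% = DMSO-only wells with no growth and 100% = 10 µM 1-NA-PP1 full growth; inhibition rescues growth on 5-FOA so higher OD means more RAM inhibition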
NPY-Y2 PAM-ag: NPY-Y2 potentiators or agonists, primary screen, cell-based | Neuropeptide Y receptor type 2 (Homo sapiens), P49146 | cells expressing NPY-Y2, potentiator/agonist read-out | activation, % at 3.6 µM | hit rate 0.45% among 220,000 | AID 1359, 2008; in the data active = activation above about 27%;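 note: cells stimulated with NPY near EC25 plus isoproterenol at EC100; 0% = vehicle plus submaximal agonist and 100% = vehicle plus saturating agonist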
Target sequence (P49146 whole entry, looked up): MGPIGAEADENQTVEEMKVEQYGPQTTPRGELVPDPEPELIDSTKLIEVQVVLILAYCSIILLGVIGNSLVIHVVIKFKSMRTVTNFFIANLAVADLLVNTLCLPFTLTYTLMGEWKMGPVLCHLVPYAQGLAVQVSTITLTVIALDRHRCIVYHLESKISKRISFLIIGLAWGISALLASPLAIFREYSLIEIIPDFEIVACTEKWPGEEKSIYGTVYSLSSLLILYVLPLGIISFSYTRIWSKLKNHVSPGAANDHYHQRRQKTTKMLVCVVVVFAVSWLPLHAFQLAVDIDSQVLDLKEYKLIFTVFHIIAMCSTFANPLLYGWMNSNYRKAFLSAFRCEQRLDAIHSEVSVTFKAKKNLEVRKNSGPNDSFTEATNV
NPY-Y2 antag: NPY-Y2 receptor antagonists, primary screen, cell-based; Neuropeptide Y receptor type 2 (Homo sapiens), P49146; NPY-Y2 expressing cells, antagonist mode; inhibition, % at 2.7 µM; hit rate 0.99% among 140,000; in the data active = inhibition above about 17%;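 note: 0% = vehicle with agonist challenge and 100% = reference antagonist with challenge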
NPY1 pot ag: NPY-Y1 receptor potentiators or agonists, primary screen, cell-based; activation, % at 3.6 µM; Neuropeptide Y receptor type 1 (Homo sapiens), P25929; NPY-Y1 expressing cells, potentiator/agonist activation; hit rate 0.37% among 220,000; in the data active = activation above about 33%, passing the limit was not always enough;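 note: cells stimulated with NPY at EC10 then isoproterenol at EC100; 0% = low agonist plus stimulus and 100% = saturating agonist plus stimulus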
NPY Y1 blocker: NPY-Y1 receptor antagonists, primary screen, cell-based | HEK293-CNG Y1 cells, membrane potential fluorescence; NPY at EC95, then isoproterenol | inhibition, % at 3.6 µM | hit rate 1% among 200,000 | AID 1040, 2008;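 active = inhibition above the campaign mean inhibition of all tested compounds plus 3 SD, cut at about 20% in these data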;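 note: 0% = DMSO wells given NPY plus isoproterenol and 100% = isoproterenol alone without NPY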
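Material: Y1- and CNG-channel-expressing HEK293 cells / Probe or stimulus: NPY 25 nM then isoproterenol 1 µM plus Ro 20-1724 25 µM / Doses: 3.6 µM single dose, DMSO 0.4% / Schedule: compound incubation 1 h at room temperature, readout 45 min post-stimulation / Signal: membrane potential fluorescence / Benchmarks: isoproterenol-only wells as full block versus NPY-plus-isoproterenol wells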
WT yeast gro inh: growth inhibition of WT strain, primary screen, mitochondrial fusion inhibitor project, WT and mutant strains, chemical genetic; AID 1362, 2008; hit rate 2.1% among 190,000; mitochondrial fusion phenotypic screen; inhibition, % at 10 µM; in the data active = inhibition above about 58%; tested in S. cerevisiae
* hit, by the source's call; · = no result shown. A selection: hits, their analogues and other compounds. The true share with any hit is near 4.9%.

SMILES	RAM network inh	NPY-Y2 PAM-ag	NPY-Y2 antag	NPY1 pot ag	NPY Y1 blocker	WT yeast gro inh
Cc1cccc(N2CCN(C(=O)C3(S(=O)(=O)c4ccc(Cl)cc4)CC3)CC2)c1C	8.6*	4	·	5	4	40
CCCCCc1ccc(-c2ccc(/C=C/C(=O)O)cc2)nc1	4	-3	4	-3	-1	32
Cc1ccc(O)c(-c2cc(C(=O)Nc3ccc(S(=O)(=O)N4CC(C)OC(C)C4)cc3)[nH]n2)c1 (configuration not stated)	8.9*	18	-3	32	-8	4
CCOC(=O)Cc1csc(NC(=O)c2cccs2)n1	1	14	2	4	2	11
CC(C)(CNC(=O)c1sc2cc(F)ccc2c1Cl)N1CCOCC1	0	-6	12	-2	3	-7
COc1ccc(Oc2ncc(CN3CCN(c4ccccc4)CC3)s2)cc1	0	-4	6	-32	2	28
CCN(CC)c1ccc(NC(=O)Nc2ccccc2C(F)(F)F)cc1	0	-10	2	-10	5	63*
CC1CCCc2sc3nc(NCc4ccco4)n4ncnc4c3c21 (configuration not stated)	3	-38	28*	-25	39*	79*
COC(=O)C(C)Sc1nc2c(c(=O)[nH]c(=O)n2C)n1CCCc1ccccc1 (configuration not stated)	1	-12	46*	-47	46*	13
COc1ccc(S(=O)(=O)Nc2cc(Sc3ncn[nH]3)c(O)c3ccccc23)cc1	2	-28	3	-76	2	94*
CCC1(c2ccc(Cl)cc2)NC(=S)N(c2ccc(C)c(C)c2)N1 (configuration not stated)	·	0	·	8	·	·
CCOC(=O)c1ccc(-n2[nH]c(-c3ccccc3)cc2=O)cc1	9.6*	2	1	6	2	-1
CC(C)(C)c1ccc(C(=O)NNC(=O)c2ccc(Cl)cc2)cc1	4	-27	0	-23	1	-2
Cc1cccc(Sc2nc(-c3ccccc3)ccc2C#N)c1	11*	-45	10	-95	14	7
CCOc1ccc(-c2nnc(SCC(=O)Nc3cc(C)on3)o2)cc1	0	-5	·	-15	-5	-7
COc1ccc(C(C)C)cc1S(=O)(=O)N1CCN(c2ccccc2)CC1	11*	-1	·	-4	1	66*
S=c1nc(SCc2ccccc2)[nH]c2ccccc12	3	-10	·	-17	11	62*
CC(OC(=O)c1ccc2c(c1)C(=O)N(Cc1ccncc1)C2=O)C(=O)Nc1cccc(Cl)c1Cl (configuration not stated)	1	103*	4	114*	-11	-33
N#Cc1c(-c2ccccc2)c(-c2ccccc2)nn(CC(=O)NNC(=O)Nc2ccc(Cl)cc2)c1=O	·	39*	·	51*	·	·
N=c1n(CCN2CCOCC2)c2ccccc2n1CC(O)COc1ccccc1 (configuration not stated)	0	-6	12	-15	8	3
CCCCCCCCn1cnc2c(N)c(C)c(C)cc21	-1	12	2	3	12	59*
N/C(Cc1ccc(Cl)cc1Cl)=N\OC(=O)c1ccccc1F	-2	-6	·	-10	4	97*
CCCCCOc1ccc(Br)cc1/C(C)=N/NC1=NCCN1	0	-21	54*	-46	27*	70
COc1cc(N=Nc2cccc(S(N)(=O)=O)c2)c2ccccc2c1N	·	52*	·	61*	·	·
O=C(C1CCCCC1)N(Cc1ccccc1)c1ccccn1	1	3	6	-8	1	84*
SMILES	RAM network inh	NPY-Y2 PAM-ag	NPY-Y2 antag	NPY1 pot ag	NPY Y1 blocker	WT yeast gro inh
Cc1cc(=O)n2[nH]c(-c3ccc(F)cc3)cc2n1	1	15	-3	2	-8	60*
O=C(COc1c(Cl)cc(Cl)cc1Cl)c1ccc(Cl)cc1	4	4	0	-6	-4	4
Cc1ccc(C#CC[N+]2(CC#Cc3ccc(C)cc3)CCCCC2)cc1	0	-4	20*	-31	27*	20
CCOc1ccccc1C1C(C#N)=C(N)Oc2cc(N)ccc21 (configuration not stated)	-1	49*	2	113*	-4	-5
N#Cc1c(-c2ccccc2)c(-c2ccccc2)nn(CC(=O)NNC(=O)Nc2ccccc2)c1=O	4	8	0	38	-1	-19
c1ccc2c(-c3c[nH]c4ccccc34)c3ccccc3nc2c1	0	-31	8	7	4	79*
Cc1occc(=O)c1OC(=O)Nc1ccc(Cl)c(Cl)c1	2	9	-1	12	-7	80*
CCOc1ccc2nc(SCC(=O)N3c4ccccc4Sc4ccccc43)sc2c1	7	-2	4	2	6	13
N/C(=N\OC(=O)c1cccc2ccccc12)c1ccc(Br)cc1	3	6	5	11	1	77*
COc1cccc(-c2nnc3sc(-c4ccco4)nn23)c1	1	4	4	-1	-1	-3
N#Cc1c(NC(=O)c2ccc(Cn3cc(Br)cn3)o2)sc2c1CCCCC2	6	-8	1	10	-7	1
CCN(CC)S(=O)(=O)c1cnccc1N1CCN(c2cccc(Cl)c2)CC1	0	7	6	-4	19	58*
O=C(CCn1c(=O)c2sccc2n(CC(=O)OCc2ccccc2)c1=O)NCc1ccco1	3	-4	6	-8	11	-14
O=C(c1ccccc1)N(Cc1ccccc1)c1ccccn1	1	11	2	-8	-2	-9
COc1ccc(-c2csc(Nc3ccc(C)cn3)n2)cc1	0	22	·	7	-4	58*
Cc1cc(C)nc(N/N=C/c2cccc([N+](=O)[O-])c2)n1	·	-21	·	1	·	·
Cc1ccc(C(=O)CC(=O)c2cc(Cl)ccc2O)cc1	10*	-9	7	-27	6	62*
COC(=O)c1sc(NC(=O)c2ccc(Cn3cc(Cl)cn3)o2)c(C#N)c1C	2	36*	-8	60*	-11	8
COc1ccc(/C=C(/Sc2nnc(-c3ccc(Cl)cc3)o2)C(=O)O)cc1	5	-6	·	-21	20	4
COc1ccc(C)cc1NC(=O)C(Sc1nnc(Nc2cc(C)ccc2OC)s1)c1ccccc1 (configuration not stated)	8.5*	2	4	6	-3	1
COc1ccc(NC(=S)N2CCN(c3ccccn3)CC2)cc1	0	-3	0	6	1	-16
Cc1ccc(Cl)cc1NC(=S)N(Cc1ccco1)C(C)c1cccs1 (configuration not stated)	8	-1	·	-13	12	44
